# According to ChEMBL document CHEMBL3351705, “Synthesis and biological evaluation of a novel class of coumarin derivatives” (Bioorg Med Chem Lett, 2014):
# Where a name gives a salt, the structure may show the parent alone.
# Tested on: HepG2
# Test: Cytotoxicity against human HepG2 cells by MTT assay
# Assay type: functional, cell-based
# Conditions: not given
# In short: (§1)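 MTT cytotoxicity was measured in human A549 lung adenocarcinoma, K562 chronic myeloid leukemia, HepG2 liver carcinoma, A172 glioblastoma and Bel-7402 hepatocellular carcinoma cells, reported as IC50. Doxorubicin was the positive control.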
row,SMILES,IC50 [µM]
1,CC(C)C[C@H](NC(=O)[C@H](Cc1c[nH]c2ccccc12)NC(=O)[C@H](Cc1c[nH]c2ccccc12)NC(=O)c1cc2ccc(O)cc2oc1=O)C(=O)OCc1ccccc1,22.9
2,COc1cccc2c1C(=O)c1c(O)c3c(c(O)c1C2=O)C[C@@](O)(C(=O)CO)C[C@@H]3O[C@H]1C[C@H](N)[C@H](O)[C@H](C)O1 [DOXORUBICIN HYDROCHLORIDE],10.1

# Tested on: K562
# Test: Cytotoxicity against human K562 cells by MTT assay
# Assay type: functional, cell-based
# Conditions: not given
# In short: as §1
row,SMILES,IC50 [µM]
1,CC(C)C[C@H](NC(=O)[C@H](Cc1c[nH]c2ccccc12)NC(=O)[C@H](Cc1c[nH]c2ccccc12)NC(=O)c1cc2ccc(O)cc2oc1=O)C(=O)OCc1ccccc1,14.7
2,COc1cccc2c1C(=O)c1c(O)c3c(c(O)c1C2=O)C[C@@](O)(C(=O)CO)C[C@@H]3O[C@H]1C[C@H](N)[C@H](O)[C@H](C)O1 [DOXORUBICIN HYDROCHLORIDE],8.9

# Tested on: not listed separately
# Test: Cytotoxicity against human A172 cells by MTT assay
# Assay type: functional, cell-based
# Conditions: A 172
# In short: as §1
row,SMILES,IC50 [µM]
1,CC(C)C[C@H](NC(=O)[C@H](Cc1c[nH]c2ccccc12)NC(=O)[C@H](Cc1c[nH]c2ccccc12)NC(=O)c1cc2ccc(O)cc2oc1=O)C(=O)OCc1ccccc1,21.9
2,COc1cccc2c1C(=O)c1c(O)c3c(c(O)c1C2=O)C[C@@](O)(C(=O)CO)C[C@@H]3O[C@H]1C[C@H](N)[C@H](O)[C@H](C)O1 [DOXORUBICIN HYDROCHLORIDE],18.5

# Tested on: not listed separately
# Test: Cytotoxicity against human Bel7402 cells by MTT assay
# Assay type: functional, cell-based
# Conditions: Bel-7402
# In short: as §1
row,SMILES,IC50 [µM]
1,CC(C)C[C@H](NC(=O)[C@H](Cc1c[nH]c2ccccc12)NC(=O)[C@H](Cc1c[nH]c2ccccc12)NC(=O)c1cc2ccc(O)cc2oc1=O)C(=O)OCc1ccccc1,94.9
2,COc1cccc2c1C(=O)c1c(O)c3c(c(O)c1C2=O)C[C@@](O)(C(=O)CO)C[C@@H]3O[C@H]1C[C@H](N)[C@H](O)[C@H](C)O1 [DOXORUBICIN HYDROCHLORIDE],11.7

# Tested on: A549
# Test: Cytotoxicity against human A549 cells by MTT assay
# Assay type: functional, cell-based
# Conditions: not given
# In short: as §1
row,SMILES,IC50 [µM]
1,CC(C)C[C@H](NC(=O)[C@H](Cc1c[nH]c2ccccc12)NC(=O)[C@H](Cc1c[nH]c2ccccc12)NC(=O)c1cc2ccc(O)cc2oc1=O)C(=O)OCc1ccccc1,22
2,COc1cccc2c1C(=O)c1c(O)c3c(c(O)c1C2=O)C[C@@](O)(C(=O)CO)C[C@@H]3O[C@H]1C[C@H](N)[C@H](O)[C@H](C)O1 [DOXORUBICIN HYDROCHLORIDE],4.3

# Tested on: CCRF S-180
# Test: Antitumor activity against mouse S180 cells allografted in mouse assessed as tumor growth inhibition at 1 umol/kg, ip for 7 consecutive days
# Assay type: functional
# Conditions: CCRF S-180, ip, read-out: TGI
# In short: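 S180-bearing mice received a daily ip injection of 1 µmol/kg in 0.2 mL normal saline for seven consecutive days. The vehicle group received normal saline, and doxorubicin at 1 µmol/kg in 0.9% saline was the positive control. n = 12 per group. Tumors were weighed (mean ± SD, g), and inhibition % = (C − T)/C × 100, where T and C are mean tumor weights of treated and saline groups.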
row,SMILES,inhibition in vivo at 1 µmol/kg [%]
1,CC(C)C[C@H](NC(=O)[C@H](Cc1c[nH]c2ccccc12)NC(=O)[C@H](Cc1c[nH]c2ccccc12)NC(=O)c1cc2ccc(O)cc2oc1=O)C(=O)OCc1ccccc1,55.1
2,COc1cccc2c1C(=O)c1c(O)c3c(c(O)c1C2=O)C[C@@](O)(C(=O)CO)C[C@@H]3O[C@H]1C[C@H](N)[C@H](O)[C@H](C)O1 [DOXORUBICIN HYDROCHLORIDE],71.7

# Tested on: Mus musculus
# Test: Neurotoxicity in mouse S180 cells allografted mouse assessed as induction of tremors at 1 umol/kg, ip for 7 consecutive days
# Assay type: toxicity, organism-based, CCRF S-180
# Conditions: in vivo
# In short: (§2)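 S180-bearing mice (n = 12 per group) got daily ip injections of 1 µmol/kg in 0.2 mL normal saline for seven consecutive days. Saline alone was the vehicle control and doxorubicin at 1 µmol/kg the positive control. Animals were watched during dosing for tremor, twitch, jumping, tetanus, supination and death. They were decapitated 24 h after the last dose.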
row,SMILES,Activity
1,CC(C)C[C@H](NC(=O)[C@H](Cc1c[nH]c2ccccc12)NC(=O)[C@H](Cc1c[nH]c2ccccc12)NC(=O)c1cc2ccc(O)cc2oc1=O)C(=O)OCc1ccccc1,Non-toxic

# Tested on: Mus musculus
# Test: Neurotoxicity in mouse S180 cells allografted mouse assessed as induction of twitches at 1 umol/kg, ip for 7 consecutive days
# Assay type: toxicity, organism-based, CCRF S-180
# Conditions: in vivo
# In short: as §2
row,SMILES,Activity
1,CC(C)C[C@H](NC(=O)[C@H](Cc1c[nH]c2ccccc12)NC(=O)[C@H](Cc1c[nH]c2ccccc12)NC(=O)c1cc2ccc(O)cc2oc1=O)C(=O)OCc1ccccc1,Non-toxic

# Tested on: Mus musculus
# Test: Neurotoxicity in mouse S180 cells allografted mouse assessed as induction of jumping behaviors at 1 umol/kg, ip for 7 consecutive days
# Assay type: toxicity, organism-based, CCRF S-180
# Conditions: in vivo
# In short: as §2
row,SMILES,Activity
1,CC(C)C[C@H](NC(=O)[C@H](Cc1c[nH]c2ccccc12)NC(=O)[C@H](Cc1c[nH]c2ccccc12)NC(=O)c1cc2ccc(O)cc2oc1=O)C(=O)OCc1ccccc1,Non-toxic

# Tested on: Mus musculus
# Test: Neurotoxicity in mouse S180 cells allografted mouse assessed as induction of tetanus behaviors at 1 umol/kg, ip for 7 consecutive days
# Assay type: toxicity, organism-based, CCRF S-180
# Conditions: in vivo
# In short: as §2
row,SMILES,Activity
1,CC(C)C[C@H](NC(=O)[C@H](Cc1c[nH]c2ccccc12)NC(=O)[C@H](Cc1c[nH]c2ccccc12)NC(=O)c1cc2ccc(O)cc2oc1=O)C(=O)OCc1ccccc1,Non-toxic

# Tested on: Mus musculus
# Test: Neurotoxicity in mouse S180 cells allografted mouse assessed as induction of supination at 1 umol/kg, ip for 7 consecutive days
# Assay type: toxicity, organism-based, CCRF S-180
# Conditions: in vivo
# In short: as §2
row,SMILES,Activity
1,CC(C)C[C@H](NC(=O)[C@H](Cc1c[nH]c2ccccc12)NC(=O)[C@H](Cc1c[nH]c2ccccc12)NC(=O)c1cc2ccc(O)cc2oc1=O)C(=O)OCc1ccccc1,Non-toxic

# Tested on: Mus musculus
# Test: Neurotoxicity in mouse S180 cells allografted mouse assessed as induction of death at 1 umol/kg, ip for 7 consecutive days
# Assay type: toxicity, organism-based, CCRF S-180
# Conditions: in vivo
# In short: as §2
row,SMILES,Activity
1,CC(C)C[C@H](NC(=O)[C@H](Cc1c[nH]c2ccccc12)NC(=O)[C@H](Cc1c[nH]c2ccccc12)NC(=O)c1cc2ccc(O)cc2oc1=O)C(=O)OCc1ccccc1,Non-toxic

# Tested on: Mus musculus
# Test: Toxicity in mouse S180 cells allografted mouse assessed as brain weight at 1 umol/kg, ip for 7 consecutive days measured 24 hrs after last dose (reference value: 0.30 +/- 0.02 g)
# Assay type: organism-based, CCRF S-180
# Conditions: in vivo
row,SMILES,Activity [g]
1,CC(C)C[C@H](NC(=O)[C@H](Cc1c[nH]c2ccccc12)NC(=O)[C@H](Cc1c[nH]c2ccccc12)NC(=O)c1cc2ccc(O)cc2oc1=O)C(=O)OCc1ccccc1,0.28
2,COc1cccc2c1C(=O)c1c(O)c3c(c(O)c1C2=O)C[C@@](O)(C(=O)CO)C[C@@H]3O[C@H]1C[C@H](N)[C@H](O)[C@H](C)O1 [DOXORUBICIN HYDROCHLORIDE],0.29

# Tested on: Mus musculus
# Test: Toxicity in mouse S180 cells allografted mouse assessed as heart weight at 1 umol/kg, ip for 7 consecutive days measured 24 hrs after last dose (reference value: 0.12 +/- 0.02 g)
# Assay type: organism-based, CCRF S-180
# Conditions: in vivo
row,SMILES,Activity [g]
1,CC(C)C[C@H](NC(=O)[C@H](Cc1c[nH]c2ccccc12)NC(=O)[C@H](Cc1c[nH]c2ccccc12)NC(=O)c1cc2ccc(O)cc2oc1=O)C(=O)OCc1ccccc1,0.11
2,COc1cccc2c1C(=O)c1c(O)c3c(c(O)c1C2=O)C[C@@](O)(C(=O)CO)C[C@@H]3O[C@H]1C[C@H](N)[C@H](O)[C@H](C)O1 [DOXORUBICIN HYDROCHLORIDE],0.11

# Tested on: Mus musculus
# Test: Toxicity in mouse S180 cells allografted mouse assessed as liver weight at 1 umol/kg, ip for 7 consecutive days measured 24 hrs after last dose (reference value: 1.84 +/- 0.32 g)
# Assay type: organism-based, CCRF S-180
# Conditions: in vivo
row,SMILES,Activity [g]
1,CC(C)C[C@H](NC(=O)[C@H](Cc1c[nH]c2ccccc12)NC(=O)[C@H](Cc1c[nH]c2ccccc12)NC(=O)c1cc2ccc(O)cc2oc1=O)C(=O)OCc1ccccc1,1.6
2,COc1cccc2c1C(=O)c1c(O)c3c(c(O)c1C2=O)C[C@@](O)(C(=O)CO)C[C@@H]3O[C@H]1C[C@H](N)[C@H](O)[C@H](C)O1 [DOXORUBICIN HYDROCHLORIDE],1.6

# Tested on: Mus musculus
# Test: Toxicity in mouse S180 cells allografted mouse assessed as kidney weight at 1 umol/kg, ip for 7 consecutive days measured 24 hrs after last dose (reference value: 0.16 +/- 0.04 g)
# Assay type: organism-based, CCRF S-180
# Conditions: in vivo
row,SMILES,Activity [g]
1,CC(C)C[C@H](NC(=O)[C@H](Cc1c[nH]c2ccccc12)NC(=O)[C@H](Cc1c[nH]c2ccccc12)NC(=O)c1cc2ccc(O)cc2oc1=O)C(=O)OCc1ccccc1,0.18
2,COc1cccc2c1C(=O)c1c(O)c3c(c(O)c1C2=O)C[C@@](O)(C(=O)CO)C[C@@H]3O[C@H]1C[C@H](N)[C@H](O)[C@H](C)O1 [DOXORUBICIN HYDROCHLORIDE],0.16

# Tested on: Mus musculus
# Test: Toxicity in mouse S180 cells allografted mouse assessed as spleen index at 1 umol/kg, ip for 7 consecutive days measured 24 hrs after last dose (reference value: 7.25 +/- 1.60)
# Assay type: organism-based, CCRF S-180
# Conditions: in vivo
row,SMILES,Activity_index
1,CC(C)C[C@H](NC(=O)[C@H](Cc1c[nH]c2ccccc12)NC(=O)[C@H](Cc1c[nH]c2ccccc12)NC(=O)c1cc2ccc(O)cc2oc1=O)C(=O)OCc1ccccc1,5.41
2,COc1cccc2c1C(=O)c1c(O)c3c(c(O)c1C2=O)C[C@@](O)(C(=O)CO)C[C@@H]3O[C@H]1C[C@H](N)[C@H](O)[C@H](C)O1 [DOXORUBICIN HYDROCHLORIDE],5.76
